Source: ChEMBL document CHEMBL5724801, “EUbOPEN Chemogenomics Library - Multiplex” (2024)
“And” between values parts separate entries of the source, which are not always exact repeats. Equal values may be shown once.

System: U2OS
Test: Multiplex assay against U2OS
Type: toxicity, cell-based
Conditions: human
Outline: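 Cells stained live at seeding with Hoechst33342, BioTracker Green Microtubule Cytoskeleton Dye, MitoTracker Red and Annexin V Alexa Fluor 680 were imaged on a CQ1 microscope at 37°C and 5% CO2 after compound addition. Their classification by CellPathfinder machine-learning gating ran from Hoechst high-intensity objects versus normal cells, to healthy, pyknosed or fragmented nuclei among normal cells, to mitotic or apoptotic among pyknosed cells. Tubulin, mitochondrial-mass and membrane-permeability phenotypes are per cents of healthy-nucleus cells.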

[1] = 12 h, 1 µM, compound concentration 1 uM
[2] = 12 h, 10 µM, compound concentration 10 uM
[3] = 24 h, 1 µM, compound concentration 1 uM
[4] = 24 h, 10 µM, compound concentration 10 uM
[5] = 48 h, 1 µM, compound concentration 1 uM
[6] = 48 h, 10 µM, compound concentration 10 uM

CCCOc1ccc2[nH]cc(C3=CCNCC3)c2n1.Cl
Population Apoptotic (%) [1]: 80% and 87% | Population Fragmented Nuclei (%) [1]: 31% and 13% | Population Healthy Nuclei (%) [1]: 58% and 78% | Population Hoechst High Intensity Objects (%) [1]: 2% and 1% | Population Membrane Permeable-Phenotype (%) [1]: 2% and 11% | Population Mitochondria Different-Phenotype (%) [1]: 1% and 7% | Population Mitotic Cells (%) [1]: 19% and 12% | Population Normal (%) [1]: 97% and 98% | Population Pyknosed Nuclei (%) [1]: 9% and 8% | Population Tubulin-Different-Phenotype (%) [1]: 1% and 5% | Total Cell Count [1]: 218 and 98 | Population Apoptotic (%) [2]: 86% and 60% | Population Fragmented Nuclei (%) [2]: 24% and 17% | Population Healthy Nuclei (%) [2]: 66% and 74% | Population Hoechst High Intensity Objects (%) [2]: 4% and 0% | Population Membrane Permeable-Phenotype (%) [2]: 6% and 12% | Population Mitochondria Different-Phenotype (%) [2]: 5% | Population Normal (%) [2]: 96% and 100% | Population Pyknosed Nuclei (%) [2]: 8% and 7% | Population Tubulin-Different-Phenotype (%) [2]: 3% and 6% | Total Cell Count [2]: 275 and 134 | Population Apoptotic (%) [3]: 70% and 90% | Population Fragmented Nuclei (%) [3]: 27% and 18% | Population Healthy Nuclei (%) [3]: 61% and 73% | Population Hoechst High Intensity Objects (%) [3]: 1% and 2% | Population Membrane Permeable-Phenotype (%) [3]: 6% and 3% | Population Mitochondria Different-Phenotype (%) [3]: 1% and 3% | Population Normal (%) [3]: 98% and 97% | Population Pyknosed Nuclei (%) [3]: 10% and 8% | Population Tubulin-Different-Phenotype (%) [3]: 3% and 2% | Total Cell Count [3]: 252 and 138 | Population Apoptotic (%) [4]: 92% and 72% | Population Fragmented Nuclei (%) [4]: 25% and 14% | Population Healthy Nuclei (%) [4]: 66% and 78% | Population Hoechst High Intensity Objects (%) [4]: 3% and 0% | Population Membrane Permeable-Phenotype (%) [4]: 5% and 11% | Population Mitochondria Different-Phenotype (%) [4]: 3% and 2% | Population Normal (%) [4]: 96% and 99% | Population Pyknosed Nuclei (%) [4]: 8% and 6% | Population Tubulin-Different-Phenotype (%) [4]: 3% and 4% | Total Cell Count [4]: 323 and 162 | Population Apoptotic (%) [5]: 91% and 75% | Population Fragmented Nuclei (%) [5]: 19% | Population Healthy Nuclei (%) [5]: 69% and 74% | Population Hoechst High Intensity Objects (%) [5]: 2% | Population Membrane Permeable-Phenotype (%) [5]: 5% and 9% | Population Mitochondria Different-Phenotype (%) [5]: 3% | Population Normal (%) [5]: 97% | Population Pyknosed Nuclei (%) [5]: 10% and 6% | Population Tubulin-Different-Phenotype (%) [5]: 1% and 3% | Total Cell Count [5]: 350 and 183 | Population Apoptotic (%) [6]: 100% and 94% | Population Fragmented Nuclei (%) [6]: 18% and 13% | Population Healthy Nuclei (%) [6]: 75% and 78% | Population Hoechst High Intensity Objects (%) [6]: 4% and 0% | Population Membrane Permeable-Phenotype (%) [6]: 5% and 6% | Population Mitochondria Different-Phenotype (%) [6]: 2% and 3% | Population Mitotic Cells (%) [6]: 0% and 5% | Population Normal (%) [6]: 95% and 99% | Population Pyknosed Nuclei (%) [6]: 6% and 7% | Population Tubulin-Different-Phenotype (%) [6]: 3% | Total Cell Count [6]: 423 and 243

COc1ccccc1N1CCN(C[C@@H](C(=O)NC(C)(C)C)c2ccccc2)CC1.Cl.Cl
Population Apoptotic (%) [1]: 73% and 66% | Population Fragmented Nuclei (%) [1]: 29% and 14% | Population Healthy Nuclei (%) [1]: 65% and 80% | Population Hoechst High Intensity Objects (%) [1]: 2% and 1% | Population Membrane Permeable-Phenotype (%) [1]: 5% and 7% | Population Mitochondria Different-Phenotype (%) [1]: 3% and 2% | Population Mitotic Cells (%) [1]: 26% and 33% | Population Normal (%) [1]: 97% and 98% | Population Pyknosed Nuclei (%) [1]: 5% | Population Tubulin-Different-Phenotype (%) [1]: 1% and 3% | Total Cell Count [1]: 281 and 114 | Population Apoptotic (%) [2]: 46% and 50% | Population Fragmented Nuclei (%) [2]: 35% and 17% | Population Healthy Nuclei (%) [2]: 49% and 66% | Population Hoechst High Intensity Objects (%) [2]: 3% and 0% | Population Membrane Permeable-Phenotype (%) [2]: 41% and 49% | Population Mitochondria Different-Phenotype (%) [2]: 41% and 56% | Population Mitotic Cells (%) [2]: 53% and 50% | Population Normal (%) [2]: 96% and 99% | Population Pyknosed Nuclei (%) [2]: 14% and 15% | Population Tubulin-Different-Phenotype (%) [2]: 41% and 64% | Total Cell Count [2]: 226 and 102 | Population Apoptotic (%) [3]: 68% and 80% | Population Fragmented Nuclei (%) [3]: 29% and 16% | Population Healthy Nuclei (%) [3]: 62% and 75% | Population Hoechst High Intensity Objects (%) [3]: 3% | Population Membrane Permeable-Phenotype (%) [3]: 7% and 5% | Population Mitochondria Different-Phenotype (%) [3]: 1% and 6% | Population Mitotic Cells (%) [3]: 32% and 20% | Population Normal (%) [3]: 96% | Population Pyknosed Nuclei (%) [3]: 8% | Population Tubulin-Different-Phenotype (%) [3]: 3% and 2% | Total Cell Count [3]: 320 and 129 | Population Apoptotic (%) [4]: 61% and 70% | Population Fragmented Nuclei (%) [4]: 38% and 20% | Population Healthy Nuclei (%) [4]: 42% and 63% | Population Hoechst High Intensity Objects (%) [4]: 5% | Population Membrane Permeable-Phenotype (%) [4]: 20% and 39% | Population Mitochondria Different-Phenotype (%) [4]: 33% and 61% | Population Mitotic Cells (%) [4]: 38% and 29% | Population Normal (%) [4]: 94% | Population Pyknosed Nuclei (%) [4]: 18% and 15% | Population Tubulin-Different-Phenotype (%) [4]: 25% and 52% | Total Cell Count [4]: 235 and 113 | Population Apoptotic (%) [5]: 78% and 83% | Population Fragmented Nuclei (%) [5]: 21% and 16% | Population Healthy Nuclei (%) [5]: 66% and 72% | Population Hoechst High Intensity Objects (%) [5]: 2% and 4% | Population Membrane Permeable-Phenotype (%) [5]: 5% and 7% | Population Mitochondria Different-Phenotype (%) [5]: 1% and 2% | Population Mitotic Cells (%) [5]: 22% and 16% | Population Normal (%) [5]: 97% and 95% | Population Pyknosed Nuclei (%) [5]: 11% | Population Tubulin-Different-Phenotype (%) [5]: 1% and 4% | Total Cell Count [5]: 452 and 162 | Population Apoptotic (%) [6]: 58% and 96% | Population Fragmented Nuclei (%) [6]: 33% and 18% | Population Healthy Nuclei (%) [6]: 44% and 58% | Population Hoechst High Intensity Objects (%) [6]: 4% and 8% | Population Membrane Permeable-Phenotype (%) [6]: 28% and 43% | Population Mitochondria Different-Phenotype (%) [6]: 30% and 29% | Population Normal (%) [6]: 95% and 91% | Population Pyknosed Nuclei (%) [6]: 21% and 22% | Population Tubulin-Different-Phenotype (%) [6]: 21% and 35% | Total Cell Count [6]: 271 and 121
